Results collected from several papers.
Lines come from different studies, so protocols differ.
Target: Serine/threonine-protein kinase Sgk3 (SGK3, Homo sapiens, UniProt Q96BR1)
Residues used in one study (Q96BR1 1-496): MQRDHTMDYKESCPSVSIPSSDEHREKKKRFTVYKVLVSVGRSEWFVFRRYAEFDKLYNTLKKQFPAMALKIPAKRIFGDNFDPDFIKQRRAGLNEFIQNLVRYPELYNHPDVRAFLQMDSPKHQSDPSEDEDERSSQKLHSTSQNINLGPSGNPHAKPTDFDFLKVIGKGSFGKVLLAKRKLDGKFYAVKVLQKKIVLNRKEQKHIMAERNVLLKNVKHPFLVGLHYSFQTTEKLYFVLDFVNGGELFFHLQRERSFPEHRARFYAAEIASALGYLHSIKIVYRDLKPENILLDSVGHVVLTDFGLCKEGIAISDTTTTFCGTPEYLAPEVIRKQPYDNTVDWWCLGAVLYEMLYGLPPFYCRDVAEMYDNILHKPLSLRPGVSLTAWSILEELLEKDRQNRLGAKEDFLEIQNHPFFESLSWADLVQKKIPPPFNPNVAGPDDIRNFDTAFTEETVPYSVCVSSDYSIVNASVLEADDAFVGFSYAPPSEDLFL

COc1ccc2[nH]c3c4[nH]c5ccc(OC)cc5c4c4c(c3c2c1)C(=O)NC4=O
remaining binding (binding; 1 µM): 8.1%

C=CC(=O)N1CCC[C@@H](n2nc(-c3ccc(Oc4ccccc4)cc3)c3c(N)ncnc32)C1
inhibition (enzyme activity, inhibitor; 1 µM): 9%

C[C@H]1CC[C@H](n2c3cnccc3c3cnc(Nc4ccc5c(n4)CCN(C(=O)CO)C5)nc32)CC1
remaining signal (cell-free assay; 1 µM): 39%

CO[C@@H]1[C@H](N(C)C(=O)c2ccccc2)C[C@H]2O[C@]1(C)n1c3ccccc3c3c4c(c5c6ccccc6n2c5c31)C(=O)NC4
inhibition (enzyme activity, inhibitor; 1 µM): 43%

Cc1cc(O)c(-c2ccc([C@@H](C)CN(C)C)cc2)c2c1[nH]c(=O)c1sccc12
inhibition (enzyme activity, inhibitor; 0.1 µM): 3.22%

C#Cc1cc(-c2cc(Nc3nc(N[C@@H](C)c4ccc(F)cn4)ncc3Cl)n[nH]2)ccc1C=O
inhibition (enzyme activity, inhibitor; 0.2 µM): 19.1%

CCCCC(=O)Nc1ccc(-c2ccc3ncn(CCC)c(=O)c3c2)cn1
remaining binding (binding, competition with immobilised ligand; 0.5 µM): 97%

CC(C)S(=O)(=O)c1ccc2nccc(Nc3ccc4sc(C5CCCC5)nc4c3)c2c1
activity vs control (enzyme activity, inhibitor; 1 µM): 110%
